Results taken from ChEMBL document CHEMBL5370647 (J Med Chem, 2023).
The source made the active and inactive calls. The rule behind the calls is not given here.

What was measured:
[1] = tested on: Mycobacterium tuberculosis; assay: Antitubercular activity against RIF/INH-tolerant persistent Mycobacterium tuberculosis H37Rv assessed as reduction of viable bacteria at 4.9 uM incubated for 14 days followed by drug wash-out and measured after 21 days; type: functional, organism-based; conditions: time 14.0 day
Procedure, shortened: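 Static at 37 °C for 14 days, washed twice, resuspended in fresh 7H9 and recovered for 28 days. CFU plated 21 and 28 days after drug removal.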

[2] = Oral bioavailability in CD-1 mouse at 10 mg/kg by LC/MS/MS analysis; type: ADME, organism-based; conditions: in vivo
Procedure, shortened: (§1)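 Full PK study in CD1 mice at 10 mg/kg given by oral, intravenous and intraperitoneal routes. Plasma levels monitored over 8 h by LC/MS/MS.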

[3] = tested on: Mycobacterium tuberculosis; assay: Antitubercular activity against non-replicating Mycobacterium tuberculosis H37Rv expressing luxCDAB assessed as inhibition of bacterial growth incubated for 7 days under hypoxia conditions followed by incubation in normoxia conditions for 5 days by luminescence based analysis; type: functional; conditions: 288 h, time 12 day
[4] = Metabolic stability of the compound in CD-1 mouse liver microsomes assessed as parent compound remaining at 5 uM preincubated for 5 mins followed by NADPH addition and measured after 30 mins by LC-TOF/MS analysis; type: ADME, Microsome; conditions: time 35 min, read-out: Stability
Procedure, shortened: (§2)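 Mouse liver microsomes incubated with compound in the presence of NADPH. Read-out is % parent compound remaining after 30 min.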

[5] = Metabolic stability of the compound in CD-1 mouse liver microsomes at 5 uM by LC-TOF/MS analysis; type: ADME, Microsome; procedure, shortened: as §2
[6] = AUC(last) in CD-1 mouse at 10 mg/kg, po by LC/MS/MS analysis; type: ADME, organism-based; design: dose 10 mg/kg, route po; conditions: in vivo
Procedure, shortened: (§3)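 CD1 mice dosed orally at 10 mg/kg (snapshot PK study). Plasma levels followed over 5 h by LC/MS/MS. T1/2, Cmax and AUC_last derived from the plasma profile.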

[7] = Half life in CD-1 mouse at 10 mg/kg, po by LC/MS/MS analysis; type: ADME, organism-based; conditions: in vivo; procedure, shortened: as §3
[8] = Cmax in CD-1 mouse at 10 mg/kg, po by LC/MS/MS analysis; type: ADME, organism-based; design: dose 10 mg/kg, route po; conditions: in vivo; procedure, shortened: as §3
[9] = Volume of distribution in CD-1 mouse at 10 mg/kg by LC/MS/MS analysis; type: ADME, organism-based; conditions: in vivo; procedure, shortened: as §1
[10] = Bioavailability in CD-1 mouse at 10 mg/kg, ip by LC/MS/MS analysis; type: ADME, organism-based; conditions: in vivo; procedure, shortened: as §1

| SMILES | Activity [1] | bioavailability [2] [%] | MIC50 [3] [µM] | MIC90 [3] [µM] | remaining at 0.5 h, 5 µM [4] [%] | Stability [5] | AUClast [6] [ng·h/mL] | t1/2 [7] [h] | Cmax [8] [ng/mL] | Vd [9] [L/kg] | bioavailability [10] [%] |
| --- | --- | --- | --- | --- | --- | --- | --- | --- | --- | --- | --- |
| CC[C@@H](CO)NCCN[C@@H](CC)CO | inactive |  |  |  |  |  |  |  |  |  |  |
| Cc1cccc(-c2nc(Nc3ccncc3)c3ccn(C)c3n2)n1 |  | 25 | < 1 | < 1 | 39 | Stable | 640 | 1.9 | 280 | 4.65 | 65 |
